According to ChEMBL document CHEMBL4177769, “Highly Selective and Potent Ectonucleotide Pyrophosphatase-1 (NPP1) Inhibitors Based on Uridine 5'-Pα,α-Dithiophosphate Analogues” (J Med Chem, 2018):
The source made the active and inactive calls. No cut-off for these calls is given here.

Columns and labels:
[1] = molecular target: T1, Ectonucleoside triphosphate diphosphohydrolase 8 (Homo sapiens) (UniProt Q5MY95); experiment: Inhibition of human NTPDase8 at 100 uM using ATP as substrate preincubated for 3 mins followed by substrate addition measured after 10 mins by malachite green reagent-based assay
T1 sequence (whole entry): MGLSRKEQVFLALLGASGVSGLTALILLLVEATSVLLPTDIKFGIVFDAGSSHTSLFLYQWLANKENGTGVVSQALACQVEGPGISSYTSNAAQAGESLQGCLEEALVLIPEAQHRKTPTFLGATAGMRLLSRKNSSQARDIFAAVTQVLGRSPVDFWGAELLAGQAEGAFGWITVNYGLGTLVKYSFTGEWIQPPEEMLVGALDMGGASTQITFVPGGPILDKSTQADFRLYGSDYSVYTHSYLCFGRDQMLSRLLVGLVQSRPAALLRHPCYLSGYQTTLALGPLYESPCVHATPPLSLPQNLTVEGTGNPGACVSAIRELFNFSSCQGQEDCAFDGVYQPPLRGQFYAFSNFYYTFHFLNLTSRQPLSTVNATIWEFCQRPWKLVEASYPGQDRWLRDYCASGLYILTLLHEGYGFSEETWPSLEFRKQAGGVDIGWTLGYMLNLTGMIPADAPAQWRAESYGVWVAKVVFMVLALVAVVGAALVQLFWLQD
Method in brief: (§1)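 Compound at 100 μM, 3 min preincubation, 100 μM ATP, 10 min. Stopped with malachite green; Pi read at 630 nm. Blank with enzyme added after stop subtracted. Activity with ATP alone taken as 100%.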

[2] = molecular target: T2, Ectonucleoside triphosphate diphosphohydrolase 1 (Homo sapiens) (UniProt P49961); experiment: Inhibition of human NTPDase1 at 100 uM using ATP as substrate preincubated for 3 mins followed by substrate addition measured after 10 mins by malachite green reagent-based assay; method in brief: as §1
T2 sequence (whole entry): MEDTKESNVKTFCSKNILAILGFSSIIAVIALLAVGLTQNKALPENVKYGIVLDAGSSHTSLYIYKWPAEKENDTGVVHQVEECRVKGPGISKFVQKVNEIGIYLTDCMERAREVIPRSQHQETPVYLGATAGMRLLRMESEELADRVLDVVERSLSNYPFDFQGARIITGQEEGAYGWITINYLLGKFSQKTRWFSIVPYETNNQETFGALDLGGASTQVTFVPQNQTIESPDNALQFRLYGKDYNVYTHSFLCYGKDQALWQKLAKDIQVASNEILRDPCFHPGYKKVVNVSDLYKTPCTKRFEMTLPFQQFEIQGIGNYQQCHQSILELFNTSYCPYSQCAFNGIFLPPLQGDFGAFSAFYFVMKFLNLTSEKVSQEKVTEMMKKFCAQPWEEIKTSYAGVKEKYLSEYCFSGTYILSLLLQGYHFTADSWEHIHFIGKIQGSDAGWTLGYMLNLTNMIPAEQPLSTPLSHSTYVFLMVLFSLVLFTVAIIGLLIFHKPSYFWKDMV

[3] = molecular target: P2Y purinoceptor 4 (Homo sapiens) (UniProt P51582); experiment: Agonist activity at recombinant human P2RY4 expressed in AD293 cells assessed as increase in intracellular calcium levels by Fluo-4/AM dye-based spectrofluorometer; type: functional, cell-based
Chain of P2Y purinoceptor 4 (Homo sapiens) (P51582 whole entry): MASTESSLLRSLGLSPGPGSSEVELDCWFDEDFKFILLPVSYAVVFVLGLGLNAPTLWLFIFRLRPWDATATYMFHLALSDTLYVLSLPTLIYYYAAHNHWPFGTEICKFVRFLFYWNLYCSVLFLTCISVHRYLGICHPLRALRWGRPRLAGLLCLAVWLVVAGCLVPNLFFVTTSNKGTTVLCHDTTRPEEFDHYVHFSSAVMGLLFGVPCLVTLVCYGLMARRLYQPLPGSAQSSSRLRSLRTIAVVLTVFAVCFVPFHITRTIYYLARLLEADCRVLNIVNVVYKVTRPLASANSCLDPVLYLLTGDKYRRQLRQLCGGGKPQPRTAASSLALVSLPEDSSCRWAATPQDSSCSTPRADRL
Method in brief: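 Human P2Y2, P2Y4 or P2Y6 receptor stably expressed in AD293 cells. Compound at 100 μM. Agonism read as change in intracellular calcium (Δ[Ca2+]i), with UDP or UTP as control.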

[4] = molecular target: T3, Ectonucleotide pyrophosphatase/phosphodiesterase family member 3 (Homo sapiens) (UniProt O14638); experiment: Inhibition of human NPP3 at 100 uM using pNP-TMP as substrate preincubated for 3 mins followed by substrate addition measured after 15 mins
T3 sequence (whole entry): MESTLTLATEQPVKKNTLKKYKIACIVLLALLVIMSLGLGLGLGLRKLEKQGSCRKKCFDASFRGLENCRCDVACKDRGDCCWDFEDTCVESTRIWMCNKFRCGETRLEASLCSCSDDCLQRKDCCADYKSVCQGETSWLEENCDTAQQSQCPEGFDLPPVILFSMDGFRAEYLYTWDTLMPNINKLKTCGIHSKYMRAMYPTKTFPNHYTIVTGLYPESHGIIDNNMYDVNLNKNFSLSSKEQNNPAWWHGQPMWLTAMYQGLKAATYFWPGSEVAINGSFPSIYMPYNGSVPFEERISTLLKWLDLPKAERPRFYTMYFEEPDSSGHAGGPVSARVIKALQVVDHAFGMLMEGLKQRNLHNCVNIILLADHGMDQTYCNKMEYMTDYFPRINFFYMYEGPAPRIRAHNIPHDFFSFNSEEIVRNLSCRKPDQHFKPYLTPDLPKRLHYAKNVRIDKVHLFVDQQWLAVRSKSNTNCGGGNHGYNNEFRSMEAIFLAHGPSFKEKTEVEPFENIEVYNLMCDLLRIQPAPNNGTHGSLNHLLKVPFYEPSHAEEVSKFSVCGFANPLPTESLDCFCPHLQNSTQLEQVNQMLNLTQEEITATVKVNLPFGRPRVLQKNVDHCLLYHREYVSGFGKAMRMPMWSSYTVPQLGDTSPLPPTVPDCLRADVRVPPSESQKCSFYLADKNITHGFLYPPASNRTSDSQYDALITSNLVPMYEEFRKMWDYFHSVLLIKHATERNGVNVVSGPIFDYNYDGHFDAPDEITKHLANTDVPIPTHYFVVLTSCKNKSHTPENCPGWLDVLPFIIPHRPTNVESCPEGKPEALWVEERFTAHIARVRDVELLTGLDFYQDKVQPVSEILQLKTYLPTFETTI
Method in brief: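 Human NPP1 (4−5 μg) or NPP3 (12−14 μg) cell lysate in mM 1 CaCl2, 140 NaCl, 5 KCl, 50 Tris pH 8.5, 37 °C. Compound at 100 μM, 3 min preincubation, 100 μM pNP-TMP substrate. p-Nitrophenol read at 405 nm after 15 min. Blank with enzyme added at end subtracted. Activity without compound taken as 100%. At least two independent experiments in triplicate.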

[5] = Drug metabolism at 2 mM at acidic pH after 5 days by 31P NMR method; type: physicochemical; conditions: read-out: Drug metabolism
[6] = Stability of the compound assessed as air oxidation at room temperature at 1.8 mM after 3 weeks by 31P NMR method; type: physicochemical; conditions: 504 h, 1800 µM
[7] = Drug metabolism at 2 mM at basic pH after 5 days by 31P NMR method; type: physicochemical; conditions: read-out: Drug metabolism

SMILES | inhibition [1] | inhibition [2] | Activity [3] | inhibition [4] | degraded at 120 h, 2000 µM [5] | Stability [6] | degraded at 120 h, 2000 µM [7]
O=c1ccn([C@@H]2O[C@H](COP(=S)(S)OP(=O)(O)O)[C@@H](O)[C@H]2O)c(=O)[nH]1 (some centres not stated) | 15% | 15% | inactive | 21% | – | – | –
O=c1ccn([C@@H]2O[C@H](COP(=S)(S)OP(=O)(O)CP(=O)(O)O)[C@@H](O)[C@H]2O)c(=O)[nH]1 (some centres not stated) | 15% | 15% | inactive | 21% | 2% | Stable | 8%
O=c1ccn([C@@H]2O[C@H](COP(=S)(S)OP(=O)(O)OP(=O)(O)O)[C@@H](O)[C@H]2O)c(=O)[nH]1 (some centres not stated) | inactive | inactive | inactive | – | 11% | Stable | 13%
